Series [1] in a line: folding enthalpy; higher = less favourable; fluorescence melt of hairpins on a sequencing array, two-state fit. Conditions: sodium 0.088 M. Put shortly:
(§1)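 On a sequenced MiSeq flow cell, library hairpins with annealed Cy3 and quencher oligos were imaged for Cy3 fluorescence in 2.5 °C steps up to 60 °C, in 50 mM Na-HEPES pH 8.0, 25 mM NaCl. Normalisation used pre-quench Cy3 and control constructs. Bootstrapped two-state fits gave melting temperature and folding enthalpy, combined by inverse variance across four replicates and with fitted temperatures raised by 9.35 °C to match UV melts.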

A short description of series [2]: melting temperature; fluorescence melt of hairpins on a sequencing array, two-state fit, raised by 9.35 °C to match UV melts. The conditions noted are these: sodium 0.088 M. In a few lines: as §1

As for GCAGGAGGAAACTCCTAC (.(((((....))))).), the folding enthalpy in series [1] was -15.2 kcal/mol. The Tm in series [2] is 37.8 °C.
On the same counts, the results for GATCTCGACTGAGATC ((((((....)))))) are -45.9 kcal/mol and 55.8 °C.
For AAAGTGAAAACTTT (((((....))))), in that order: -11.1 kcal/mol and 33 °C.
Regarding GCAAGGCGAAAGCATAGC ((.(.((....)).).)), in series [1], the folding enthalpy was -14.8 kcal/mol. In addition, in series [2], the Tm was determined as 39.6 °C.
On the same counts, the results for GATCTGTGTCAGATC ((((((...)))))) are -34.1 kcal/mol and 50.6 °C.
For GATCCCCGTAGGGATC ((((((....)))))), in that order: -20.6 kcal/mol and 61.9 °C.
On the same counts, the results for GGGAAGAAATTCCC (((((....))))) are -19.9 kcal/mol and 44.6 °C.
Consider GCACGCCGAAAGGCATGC (((.(((....))).))), for which the folding enthalpy in series [1] is -28 kcal/mol. The Tm in series [2] came out at 60.5 °C.
For GCAAATGGAAACATTTGC (((((((....))))))), in that order: -40.9 kcal/mol and 61.8 °C.
In the case of GCGACGCGAAAGCTTGGC ((.(.((....)).).)), the folding enthalpy in series [1] is -10.3 kcal/mol. In addition, the Tm in series [2] was 37.2 °C.
On the same counts, the results for GTGACTGGAAACAATCAC ((((.((....)).)))) are -20.1 kcal/mol and 36 °C.
For GCGAGAGTTCGC ((((....)))), in that order: -16.3 kcal/mol and 47.5 °C.
On the same counts, the results for GAGCCTGGAAACGGGCTC (((((.(....).))))) are -47.8 kcal/mol and 58.9 °C.
For GATCCGGGAAACCGAATC (((.(((....))).))), the folding enthalpy in series [1] is -24.5 kcal/mol. In addition, the Tm in series [2] is 38.2 °C.
On the same counts, the results for GATCTGGGCCAGATC ((((((...)))))) are -51.8 kcal/mol and 53.2 °C.
On the same counts, the results for GCGGCAGGAAACTGCCAC (.(((((....))))).) are -10.8 kcal/mol and 54.6 °C.
In the case of CGGATCCGGAAACGGCCG (((..(((....)))))), in series [1], the folding enthalpy was -20.6 kcal/mol. The Tm in series [2] is 38.3 °C.
On the same counts, the results for CGTCCCGGAAACGGTACG (((.(((....))).))) are -29.1 kcal/mol and 47.2 °C.
For GATCTGACGCAGATC ((((((...)))))), in that order: -29.5 kcal/mol and 47.3 °C.
For GGATGGGGAAACCCGTCC (((.(((....))).))), in that order: -48.4 kcal/mol and 54.2 °C.
GCAGCGGGAAACCGCCGC ((.((((....)))).)): the folding enthalpy in series [1] is -18.6 kcal/mol. The Tm in series [2] was found to be 55.2 °C.
For GTAGGTCGAAAGACTAC (((.(((....)))))), in that order: -17.6 kcal/mol and 43.3 °C.
On the same counts, the results for GTCGCAACGAAAGTTGAC (((..(((....)))))) are -12.1 kcal/mol and 29.4 °C.
With GCTAGCGGAAACGTTAGC ((((.((....)).)))), in series [1], the folding enthalpy is -34.1 kcal/mol. Besides, the Tm in series [2] stood at 51.3 °C.
For GGGTTGCGAAAGCACCCC (((.(((....))).))), in that order: -19.4 kcal/mol and 62.9 °C.
For GTAGACGCGAAAGCGTAC (((..(((....)))))), in that order: -8.63 kcal/mol and 36.9 °C.
Turning to CGCGACGGAAACGTTGCG (((.(((....))).))), the folding enthalpy in series [1] is -54.2 kcal/mol. The Tm in series [2] turned out to be 61 °C.
For GCTAAGCGAAAGCATAGC ((((.((....)).)))), in that order: -27 kcal/mol and 54.8 °C.
On the same counts, the results for GGGAAGGGAAACCTCCCC (((.(((....))).))) are -21.6 kcal/mol and 45.2 °C.
On the same counts, the results for GACAGGGCGAAAGCCGTC (((..(((....)))))) are -14.1 kcal/mol and 49.6 °C.
As for GATCGGGGCTCCGATC ((((((....)))))), the folding enthalpy in series [1] is -34.5 kcal/mol. Besides, the Tm in series [2] turned out to be 59.4 °C.
On the same counts, the results for GTGCGCCGAAAGGCTCAC (((.(((....))).))) are -29.1 kcal/mol and 56.9 °C.
On to GTTTTCGGAAACGAAGAC ((.((((....)))).)), for which the folding enthalpy in series [1] is -28.8 kcal/mol. Further, the Tm in series [2] was 42.5 °C.
For GCCTAAGGAAACTTAGGC (((((((....))))))), in that order: -40.1 kcal/mol and 58.3 °C.
For GACTACGAAAGTATGTC ((((((....))).))), in that order: -26.2 kcal/mol and 44.7 °C.
On to GCAAGGGGAAACCCTCGC ((.((((....)))).)), for which, in series [1], the folding enthalpy was -23.4 kcal/mol. Besides, in series [2], the Tm stood at 45 °C.
For GAAGTCCGAAAGGATTTC (((.(((....))).))), in that order: -31.6 kcal/mol and 50.2 °C.

(Values after the array DNA melting data of Ke et al. (doi:10.1101/2024.01.08.574731).)
